Assay results published in ChEMBL document CHEMBL1154185 (J Med Chem, 2009).

How the values were obtained:
[1] = tested on: A549; assay: Growth inhibition of proapoptotic stimuli-resistant human A549 cells after 72 hrs by MTT assay; assay type: functional, cell-based
Method in brief: (§1)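 Cells plated 24 h in 96-well plates (10,000-40,000 cells/mL by cell type) in MEM (5% or 10% heat-inactivated FBS; with 100 μM non-essential amino acids for WI-38 and NHDF) or RPMI 10% FBS (A549), then exposed 72 h to compound up to 100 μM; MTT reduction read at 570 nm (reference 630 nm); sextuplicate.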

[2] = Growth inhibition of proapoptotic stimuli-resistant human OE21 cells after 72 hrs by MTT assay; assay type: functional, cell-based
[3] = Growth inhibition of proapoptotic stimuli-sensitive human Hs683 cells after 72 hrs by MTT assay; assay type: functional, cell-based, Hs 683
Method in brief: (§2)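 MTT assay. Cells were plated at 10,000–40,000 cells/mL and left 24 h to attach, then exposed to compound for 72 h (untreated controls). Formazan was read at 570 nm (reference 630 nm). Tested up to 10 μM (first panel) or up to 100 μM (second panel). Sextuplicate. U373 grown in MEM + 5% FBS; Hs683, SK-MEL-28 and B16F10 in RPMI + 10% FBS.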

[4] = Growth inhibition of proapoptotic stimuli-resistant human U373 cells after 72 hrs by MTT assay; assay type: functional, cell-based, U-373MG ATCC; method in brief: as §2
[5] = tested on: B16-F10; assay: Growth inhibition of proapoptotic stimuli-sensitive mouse B16F10 cells after 72 hrs by MTT assay; assay type: functional, cell-based; method in brief: as §2
[6] = tested on: SK-MEL-28; assay: Growth inhibition of proapoptotic stimuli-resistant human SK-MEL-28 cells after 72 hrs by MTT assay; assay type: functional, cell-based; method in brief: as §2
[7] = tested on: NHDF; assay: Growth inhibition of human NHDF after 72 hrs by MTT assay; assay type: cell-based; method in brief: as §1
[8] = Growth inhibition of human WI38 cells after 72 hrs by MTT assay; assay type: cell-based; details: WI-38, 72 h; method in brief: as §1
[9] = Growth inhibition of human WS1 cells after 72 hrs by MTT assay; assay type: cell-based; details: WS1, 72 h; method in brief: as §1

| SMILES | IC50 ([5]; Mus musculus, B16-F10, 72 h) [µM] | IC50 ([6]; Homo sapiens, SK-MEL-28, 72 h) [µM] | IC50 ([1]; a549) [µM] | IC50 ([5]; b16-f10) [µM] | IC50 ([6]; sk-mel-28) [µM] | IC50 ([1]; Homo sapiens, A549, 72 h) [µM] | IC50 ([2]; Homo sapiens, OE21, 72 h) [µM] | IC50 ([3]; Homo sapiens, Hs 683, 72 h) [µM] | IC50 ([4]; Homo sapiens, U373 MG, 72 h) [µM] | IC50 [7] [µM] | IC50 [8] [µM] | IC50 [9] [µM] | IC50 ([2]; oe21) [µM] | IC50 ([3]; hs 683) [µM] | IC50 ([4]; u-373mg atcc) [µM] |
| --- | --- | --- | --- | --- | --- | --- | --- | --- | --- | --- | --- | --- | --- | --- | --- |
| O[C@H]1[C@H]2c3cc4c(cc3CN3CCC(=C[C@H]1O)[C@H]23)OCO4 | > 10 | > 10 |  |  |  | > 10 | > 10 | > 10 | > 10 |  |  |  |  |  |  |
| COC1=C[C@@H]2CCN3Cc4cc5c(cc4[C@@H]([C@H]23)[C@@H]1O)OCO5 [AMARBELLISINE] | 6.7 | 8.3 |  |  |  | 7.2 |  | 8.3 |  | > 100 | > 100 | 97.6 |  |  |  |
| C1=C2CCN3Cc4cc5c(cc4[C@H](CC1)[C@@H]23)OCO5 [LYCORENE] | > 10 | > 10 |  |  |  | > 10 | > 10 | > 10 | > 10 |  |  |  |  |  |  |
| [O-]c1cc2c3c(c1)c1cc4c(cc1c[n+]3CC2)OCO4 [UNGEREMINE] | > 10 | > 10 |  |  |  | > 10 | > 10 | > 10 | 8.3 |  |  |  |  |  |  |
| O[C@H]1[C@H]2c3cc4c(cc3CN3CC[C@@H](C[C@@H]1O)[C@H]23)OCO4 | > 10 | > 10 |  |  |  | > 10 | > 10 | > 10 | > 10 |  |  |  |  |  |  |
| O[C@H]1[C@H]2c3cc4c(cc3CN3CC[C@H](C[C@@H]1O)[C@H]23)OCO4 | > 10 | > 10 |  |  |  | > 10 | > 10 | > 10 | > 10 |  |  |  |  |  |  |
| COc1cc2c(cc1O)CN1CCC3=CC[C@@H](O)[C@@H]2[C@@H]31 [NORPLUVINE] | > 10 | > 10 |  |  |  | > 10 | > 10 | > 10 | > 10 |  |  |  |  |  |  |
| C1=C2CCN3Cc4cc5c(cc4[C@H]([C@@H]4O[C@H]14)[C@@H]23)OCO5 | 4.6 | 9.5 |  |  |  | 3.4 | 8.5 | 3.3 | 2.4 | 9.3 | 28.6 | 36.8 |  |  |  |
| CC(=O)O[C@H]1C=C2CCN3Cc4cc5c(cc4[C@H]([C@@H]1O)[C@@H]23)OCO5 | > 10 | > 10 |  |  |  | > 10 | > 10 | > 10 | > 10 | > 100 | 88.5 | > 100 |  |  |  |
| c1cc2c3c(c1)-c1cc4c(cc1CN3CC2)OCO4 [ANHYDROLYCORINE] | > 10 | > 10 |  |  |  | 4.5 | 8.8 | 7.1 | 5.1 | 26.6 | 30.1 | 23.7 |  |  |  |

The next lines start with results.

| IC50 ([5]; Mus musculus, B16-F10, 72 h) [µM] | IC50 ([6]; Homo sapiens, SK-MEL-28, 72 h) [µM] | IC50 ([1]; a549) [µM] | IC50 ([5]; b16-f10) [µM] | IC50 ([6]; sk-mel-28) [µM] | SMILES | IC50 ([1]; Homo sapiens, A549, 72 h) [µM] | IC50 ([2]; Homo sapiens, OE21, 72 h) [µM] | IC50 ([3]; Homo sapiens, Hs 683, 72 h) [µM] | IC50 ([4]; Homo sapiens, U373 MG, 72 h) [µM] | IC50 [7] [µM] | IC50 [8] [µM] | IC50 [9] [µM] | IC50 ([2]; oe21) [µM] | IC50 ([3]; hs 683) [µM] | IC50 ([4]; u-373mg atcc) [µM] |
| --- | --- | --- | --- | --- | --- | --- | --- | --- | --- | --- | --- | --- | --- | --- | --- |
| > 10 | > 10 |  |  |  | CC(=O)O[C@H]1[C@H]2c3cc4c(cc3CN3CC[C@H](C[C@@H]1OC(C)=O)[C@H]23)OCO4 | > 10 | > 10 | > 10 | > 10 |  |  |  |  |  |  |
| > 10 | > 10 |  |  |  | CC(=O)O[C@H]1[C@H]2c3cc4c(cc3CN3CC[C@@H](C[C@@H]1OC(C)=O)[C@H]23)OCO4 | > 10 | > 10 | > 10 | > 10 |  |  |  |  |  |  |
| > 10 | > 10 |  |  |  | CC(=O)O[C@H]1[C@H]2c3cc4c(cc3CN3CCC(=C[C@@H]1O)[C@H]23)OCO4 | > 10 | > 10 | > 10 | > 10 |  |  |  |  |  |  |
| 7.5 | > 10 |  |  |  | COc1cc2c(cc1O)[C@@H]1[C@H](O)[C@@H](O)C=C3CCN(C2)[C@H]31 [PSEUDOLYCORINE] |  |  | 7.9 |  | 66.9 | 44 | 79.1 |  |  |  |
| > 10 | > 10 |  |  |  | O[C@@H]1CC=C2CCN3Cc4cc5c(cc4[C@H]1[C@@H]23)OCO5 [CARANINE] | > 10 | > 10 | > 10 | > 10 |  |  |  |  |  |  |
| > 10 | > 10 |  |  |  | O=C1c2cc3c(cc2[C@@H]2[C@H](O)[C@@H](O)C[C@H]4CCN1[C@H]42)OCO3 | > 10 | > 10 | > 10 | > 10 |  |  |  |  |  |  |
|  |  | > 10 | > 10 | > 10 | C[N+]12CCC3=C[C@H](O)[C@@H](O)[C@@H](c4cc5c(cc4C1)OCO5)[C@@H]32 (some centres not stated) |  |  |  |  |  |  |  | > 10 | > 10 | > 10 |
| > 10 | > 10 |  |  |  | O=C1C=C2CCN3Cc4cc5c(cc4[C@H]([C@@H]1O)[C@@H]23)OCO5 |  | > 10 | > 10 | > 10 |  |  |  |  |  |  |
| 6.9 | > 10 |  |  |  | O[C@H]1[C@H]2c3cc4c(cc3CN3CCC(=C[C@@H]1Cl)[C@H]23)OCO4 | 3.8 | 9.6 | 3.1 | 2.3 | 72.1 | 46 | > 100 |  |  |  |
| > 10 | > 10 |  |  |  | CC(=O)O[C@H]1[C@H]2c3cc4c(cc3CN3CCC(=C[C@@H]1OC(C)=O)[C@H]23)OCO4 | > 10 | > 10 | > 10 | > 10 |  |  |  |  |  |  |
